# Results: article PMC11966289 (ACS Omega, 2025)
# Key:
# [1] = tested on: P. falciparum (D6 strain); experiment: In vitro antiplasmodial activity; assay type: cell-based; settings: Plasmodium falciparum, D6, 72 h, read-out: P. falciparum (D6 strain) IC50
# [2] = tested on: P. falciparum (W2 strain); experiment: In vitro antiplasmodial activity; assay type: cell-based; settings: Plasmodium falciparum, W2, 72 h, read-out: P. falciparum (W2 strain) IC50
# Method in brief: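 Infected erythrocytes (2% hematocrit, 2% parasitemia) in RPMI 1640 with 60 μg/mL amikacin and 10% human serum, exposed to serially diluted test compound under 90% N2/5% CO2/5% O2 at 37 °C for 72 h. Parasite LDH measured with Malstat reagent (30 min, room temperature), then NBT/PES (1 h, dark), stopped with 5% acetic acid, absorbance 650 nm. Triplicates; chloroquine/artemisinin and DMSO controls; IC50 from dose–response.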
# [3] = In vitro cytotoxicity, Neutral Red assay; assay type: cell-based; settings: African green monkey, Vero cells
# P. berghei = experiment: In vivo antiplasmodial evaluation in the P. berghei-mouse malaria model; design: species or system P. berghei (Swiss Webster Hsd:ND4 mice); settings: 33.3 mg/kg × 3 days, oral gavage, mice
Structure (SMILES),IC50 [1] [µM],IC50 [2] [µM],IC50 at 48 h [3] [µg/mL],% Parasitemia suppression day 5 (P. berghei) [%],% Parasitemia suppression day 7 (P. berghei) [%],MST (mean survival time) (P. berghei) [days],cure (mice without parasitemia until day 28) (P. berghei),survival (animals survived on day 28/total) (P. berghei)
"C[C@@H]1CC[C@H]2[C@@H](C)C(=O)O[C@@H]3O[C@@]4(C)CC[C@@H]1[C@]32OO4 [ART, artemisinin, reference compound]",0.019,0.0281,> 4.76,–,–,–,–,–
"CCN(CC)CCCC(C)Nc1ccnc2cc(Cl)ccc12 (centres unmarked) [CQ, Chloroquine, reference compound]",0.06,0.853,> 4.76,100.00,100.00,28,2/5,5/5
"Cc1cc(Cl)nc(N2CCN(CCNc3ccnc4cc(Cl)ccc34)CC2)n1 [Compound 5a, 7-Chloro-N-(2-(4-(4-chloro-6-methylpyrimidin-2-yl)piperazin-1-yl)ethyl)quinolin-4-amine]",0.07,0.21,> 4.76,–,–,–,–,–
"Cc1cc(Cl)nc(N2CCN(CCCNc3ccnc4cc(Cl)ccc34)CC2)n1 [Compound 5b, 7-Chloro-N-(3-(4-(4-chloro-6-methylpyrimidin-2-yl)piperazin-1-yl)propyl)quinolin-4-amine]",0.1,0.35,> 4.76,–,–,–,–,–
"Clc1ccc2c(NCCCN3CCN(c4nccc(Cl)n4)CC3)ccnc2c1 [Compound 5c, 7-Chloro-N-(3-(4-(4-chloropyrimidin-2-yl)piperazin-1-yl)propyl)quinolin-4-amine]",0.062,0.23,> 4.76,–,–,–,–,–
"Cc1cc(N2CCN(CCNc3ccnc4cc(Cl)ccc34)CC2)nc(Cl)n1 [Compound 6a, 7-Chloro-N-(2-(4-(2-chloro-6-methylpyrimidin-4-yl)piperazin-1-yl)ethyl)quinolin-4-amine]",0.079,0.5,> 4.76,–,–,–,–,–
"Cc1cc(N2CCN(CCCNc3ccnc4cc(Cl)ccc34)CC2)nc(Cl)n1 [Compound 6b, 7-Chloro-N-(3-(4-(2-chloro-6-methylpyrimidin-4-yl)piperazin-1-yl)propyl)quinolin-4-amine]",0.066,0.2,> 4.76,–,–,–,–,–
"Clc1ccc2c(NCCCN3CCN(c4ccnc(Cl)n4)CC3)ccnc2c1 [Compound 6c, 7-Chloro-N-(3-(4-(2-chloropyrimidin-4-yl)piperazin-1-yl)propyl)quinolin-4-amine]",0.073,0.42,> 4.76,–,–,–,–,–
"Cc1cc(N2CCN(CCNc3ccnc4cc(Cl)ccc34)CC2)nc(N2CCCCC2)n1 [Compound 7a, 7-Chloro-N-(2-(4-(6-methyl-2-(piperidin-1-yl)pyrimidin-4-yl)piperazin-1-yl)ethyl) quinolin-4-amine]",0.032,0.04,> 4.76,–,–,–,–,–
"Cc1cc(N2CCN(CCNc3ccnc4cc(Cl)ccc34)CC2)nc(N2CCOCC2)n1 [Compound 7b, 7-Chloro-N-(2-(4-(6-methyl-2-morpholinopyrimidin-4-yl)piperazin-1-yl)ethyl) quinolin-4-amine]",0.095,0.049,> 4.76,–,–,–,–,–
"Cc1cc(N2CCN(CCNc3ccnc4cc(Cl)ccc34)CC2)nc(N2CCSCC2)n1 [Compound 7c, 7-Chloro-N-(2-(4-(6-methyl-2-thiomorpholinopyrimidin-4-yl)piperazin-1-yl)ethyl) quinolin-4-amine]",0.038,0.064,> 4.76,–,–,–,–,–
"Cc1cc(N2CCN(CCNc3ccnc4cc(Cl)ccc34)CC2)nc(N2CCCC2)n1 [Compound 7d, 7-Chloro-N-(2-(4-(6-methyl-2-(pyrrolidin-1-yl)pyrimidin-4-yl)piperazin-1-yl)ethyl) quinolin-4-amine]",0.013,0.02,> 4.76,–,–,–,–,–
